Screens as filed in PubChem BioAssay.
STAT1 act – increases IFN-gamma driven STAT1 reporter signal; NIH 3T3 STAT1-luciferase reporter, luminescence; 100% = IFN-gamma alone, no compound; activation (% of control), % at 5.5 µM; 2.6% of 200,000 active; AID 932;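 active means activation above the screen-wide mean activation plus 3 SD, cut at about 130% in these data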
APP 5'UTR act – APP 5'UTR luciferase reporter activation; SH-SY5Y APP 5'UTR luciferase reporter, luminescence; zero percent = DMSO vehicle wells; activation, % at 2 µM; 1% of 190,000 active; AID 1276;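 active means activation above a set limit, based on mean plus 3 SD of controls, cut at about 140% in these data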
STAT1 inh – STAT1 signaling inhibition; NIH 3T3 STAT1-luciferase reporter, IFN-gamma, luminescence; 0.35% of 200,000 active; inhibition, % at 5.5 µM;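 active means inhibition above a set limit, the mean inhibition across all tested compounds plus 3 SD, cut at about 34% in these data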
STAT3 inh – STAT3 signaling inhibition; U3A cells, IL-6 STAT3-luciferase reporter, luminescence; host cell line lacks STAT1; inhibition, % at 5.5 µM; 0.89% of 190,000 active; AID 862;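 active means inhibition above the mean inhibition across all screened compounds plus 3 SD, cut at about 44% in these data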
STAT3 activator – activators of IL-6 induced STAT3 signaling. 0.91% of 190,000 active. AID 871. activation (% of control), % at 5.6 µM. U3A cells, IL-6 STAT3-luciferase reporter, luminescence; 100% = signal with IL-6 EC80 alone;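 active means activation above the screen-wide mean of compound activation plus 3 SD, cut at about 130% in these data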
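Material: STAT1-lacking human U3A cells, STAT3 luciferase reporter | Benchmarks: IL-6-only wells as 100% reference | Probe or stimulus: IL-6 (33 ng/mL) | Timing: Compound 1 h, then IL-6 6 h at 37 °C | Detection: Luminescence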
NF-kB neuron act – NF-kB expression increase, human neuronal cells; AID 1239; 1.6% of 190,000 active; NF-kB reporter expression; active compounds read high; fold change at 12.5 µM; in the data active means fold change above about 3.3
Large screens that a line does not name were inactive. Sampled rows, rich in hits. Any-hit rate of the full collection: about 5.1%.

NC1=NN=C(c2ccc3c(c2)OCCO3)CS1	STAT1 inh 49, STAT3 inh 66
CCOC(=O)/C(=N/Nc1ccc(OC)cc1)Sc1nnc(CCc2ccccc2)n1-c1ccccc1	none
COc1ccc(C(=O)Nc2nc(-c3cccs3)cs2)cc1	STAT1 act 137
c1ccc(C2=NNC(=NCc3ccc4c(c3)OCO4)SC2)cc1	none
COc1ccc(NC(=O)COC(=O)c2ccc(S(=O)(=O)N(C)c3ccccc3OC)cc2)c(OC)c1	none
Cc1cc(C)n(-c2ccc(C(=O)OCC(=O)Nc3cc(Cl)ccc3[N+](=O)[O-])cc2)n1	STAT3 activator 134
O=C1CN(CC(=O)Nc2cccc(Cl)c2Cl)c2ccccc2N1	STAT3 activator 149.3
CCCCNC(=O)N1c2ccccc2CC1C (configuration not stated)	none
O=C(NCC1CCCO1)c1ccc2c(=O)n(-c3ccccc3)c(=S)[nH]c2c1 (configuration not stated)	none
Cc1ccc(C(=O)N2C(CC(=O)Nc3ccc(Cl)cc3)C(=O)NC3CCCCC32)cc1 (configuration not stated)	none
O=c1[nH]c(CSc2nc3ccccc3[nH]2)nc2c1cnn2-c1ccccc1	none
COc1ccc(Cl)cc1NC(=O)CCc1nc(-c2ccccc2F)no1	none
CN(C)S(=O)(=O)Oc1ccc(C(=O)Nc2cccc(Cl)c2)cc1	STAT1 act 143
Cc1cc(C)c(C#N)c(OCC(=O)c2ccc(Br)cc2)n1	none
COC1=C(Nc2ccc(C)cc2)C(=O)c2ccccc2C1=O	none
O=C1c2ccccc2C2=Nc3ccccc3SC(c3cccc(F)c3)C12 (configuration not stated)	none
Cc1ccccc1SCCNC(=O)c1ccccc1Br	none
c1ccc(-c2cc(-c3nc(-c4ccccn4)no3)c3ccccc3n2)cc1	none (no result: NF-kB neuron act)
Cc1cc(C2=NNC(=NC3CC3)SC2)c(C)n1-c1ccccc1F	STAT1 inh 88.8, STAT3 inh 101.8
CCn1cc(Cl)c(C(=O)Nc2ccc3c(c2)OCCO3)n1	APP 5'UTR act 137, NF-kB neuron act 4.1
O=C(/C=C/c1ccco1)Nc1ccc2c(c1)OCCO2	APP 5'UTR act 156, NF-kB neuron act 9.2
COc1ccc(N2CCN(c3cnc4ccccc4n3)CC2)cc1	STAT1 act 132.9
Cc1ccc(-c2cn(-c3ccccc3)c(SCC(=O)NC3CCS(=O)(=O)C3)n2)cc1C (configuration not stated)	STAT1 act 136
COc1ccc(C(=O)C2CCCN(C(=O)c3cc(C(C)C)no3)C2)cc1F (configuration not stated)	none (no result: NF-kB neuron act)
Cn1c(SCC(=O)NCc2ccc(F)cc2)nc2c([nH]c3ccccc32)c1=O	STAT3 activator 133
O=C(Nc1nccs1)c1ccc(NC(=O)c2ccco2)cc1	STAT1 act 136.8
NNC(=O)CNS(=O)(=O)c1ccc([N+](=O)[O-])cc1	none
O=C1c2ccccc2S(=O)(=O)N1CC1CC(c2ccccc2)=NO1 (configuration not stated)	STAT1 act 131.5
CN1CCN(c2ccc(S(=O)(=O)N3CCCCC3)cc2NC(=O)Cc2ccc(Cl)cc2)CC1	none
CC(C)(C)/C(COc1ccccc1[N+](=O)[O-])=N/O	none
O=C(Nc1ccc(S(=O)(=O)N2CCCCCC2)cc1)c1ccco1	NF-kB neuron act 3.8
CCOC(=O)NC(Nc1ccc(OC)cc1)(C(F)(F)F)C(F)(F)F	none
Nc1cccc2nc3ccccc3cc12	STAT1 act 172, STAT3 activator 151, NF-kB neuron act 3.9 (no result: APP 5'UTR act)
Cc1ccccc1C(=O)NNC(=O)c1ccoc1C	none
COc1ccc2c(c1)CCc1c(C(=O)N(C)c3ccccc3)noc1-2	STAT1 act 129
COC(=O)C1=C(CN2CCc3ccccc32)NC(=O)NC1c1cc(C)ccc1C (configuration not stated)	none
O=C(N/N=C\C=C\c1ccco1)c1cc(-c2ccc3ccccc3c2)n[nH]1	STAT1 act 132.8
COc1ccc(C(CC(=O)Nc2nccs2)n2cccc2)cc1 (configuration not stated)	STAT1 act 156, APP 5'UTR act 194, NF-kB neuron act 4.5
Cc1ccc(Oc2ncnc(N)c2[N+](=O)[O-])cc1C	none
O=C(CN1CCCCC1)NCC1(c2ccccc2)CCCC1	none
Nc1[nH]nc2ncc3cc4ccccc4nc3c12	STAT1 act 138.8
O=S(=O)(Nc1ccc(-c2nc3cccnc3s2)cc1)c1ccc(Cl)s1	STAT1 act 131
COc1ccc(/C=N/NC(=O)c2c(C)nnn2-c2nonc2N)cc1OC	none
c1ccc2c(-c3nc(-c4ccncc4)no3)cccc2c1	STAT1 act 129.1, STAT3 activator 135.7
O=C(Nc1ccc(CN2CCOCC2)cc1)c1cccc(F)c1	STAT1 act 132.9
Cc1occc1C(=O)Nc1ccc(OCc2ccccc2)cc1	STAT1 act 128.6
O=C(Nc1nc2ccc(S(=O)(=O)N3CCOCC3)cc2s1)c1cccs1	none
O=C(/C=C\c1ccccc1)Nc1nccs1	APP 5'UTR act 168, NF-kB neuron act 6.5
OC(COc1ccc2ccccc2c1Cl)CN1CCOCC1 (configuration not stated)	STAT1 act 134
CCc1ccc(-c2nc(CCl)cs2)cc1	STAT1 act 147
COc1cc(C(Nc2ccccn2)c2ccc3ccc(C)nc3c2O)cc(OC)c1O (configuration not stated)	NF-kB neuron act 5.97
COc1ccc(C(=S)Nc2ccc(C)cc2)cc1	STAT1 act 132.8
CN1c2ccccc2N(C)C1(C)c1cccc2ccccc12	none
CC(Sc1nc(-c2ccccc2)cc(C(F)(F)F)n1)C(=O)O (configuration not stated)	none
Cn1nc(CC(=O)NCc2ccc(F)cc2)c2ccccc2c1=O	none
CCCCNC(=O)c1cc(-c2ccc(OC)c(OC)c2)on1	none
CCCCN(C(=O)c1ccc2c(c1)OCO2)c1ccccc1	none
Cc1ccc(C(=O)c2ccc(C)cc2)cc1	none
O=C(O)c1ccc(/C=C/c2ccc3cccc(O)c3n2)cc1	none
O=C(Nc1ccc(Cl)c(Cl)c1)Nc1cc(C(=O)NC2CC2)ccc1Cl	none
Clc1ccc(-c2cn3c(n2)CCC3)cc1	NF-kB neuron act 3.5
Cc1ccc(-c2cnn(-c3cccc([N+](=O)[O-])c3)c2N)cc1	STAT1 act 142
O=C(CCCO)CCCCCCCCC[C@H]1N[C@H](CO)[C@@H](O)[C@@H]1O	none
O=C1CC(c2ccccc2)CC(O)=C1C=Nc1ccc(O)cc1 (configuration not stated)	STAT1 act 132
CCOC(=O)Cn1cnc(-c2ccc([N+](=O)[O-])cc2)c1	STAT1 act 136.4
Cc1cccc(-c2nc3cc([N+](=O)[O-])ccc3o2)c1	NF-kB neuron act 3.49
CC(=O)OCC(=O)[C@@]12OC3(CCCC3)O[C@@H]1C[C@H]1[C@@H]3CCC4=CC(=O)C=C[C@]4(C)[C@@]3(F)[C@@H](O)C[C@@]12C	STAT1 act 129
COc1ccc2c(c1OC)C(=O)N(c1ccccn1)C2	STAT1 act 148.9
Cc1ccc(Nc2nc(N)nc(CSC(=S)N3CCOCC3)n2)cc1	none
